Data: ChEMBL document CHEMBL6083209, “Pyridazinone-based derivatives as anticancer agents endowed with anti-microbial activity: molecular design, synthesis, and biological investigation” (RSC Med Chem, 2024)
≈ marks a conversion by molar mass, not a printed value. Calls of active or inactive are those of the source. The rule behind the calls is not given here.

How the values were obtained:
[1] = tested on: Escherichia coli; test: Antimicrobial activity against Escherichia coli ATCC 25922 by broth microdilution method
[2] = tested on: Candida albicans; test: Antimicrobial activity against Candida albicans ATCC 10231 by broth microdilution method
[3] = tested on: Staphylococcus aureus; test: Antimicrobial activity against Staphylococcus aureus ATCC 29213 by broth microdilution method
[4] = tested on: K562; test: Antiproliferative activity against human K562 cells assessed as growth inhibition at 10 uM incubated for 48 hrs by SRB method; format: functional; details: K562, read-out: GI
In short: (§1)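 NCI-60 one-dose screen at 10 μM. Cells were grown in RPMI 1640 with 5% FBS and 2 mM L-glutamine and plated at 5000–40 000 cells/well for 24 h. Drug exposure was 48 h at 37 °C, 5% CO2. Cells were fixed with TCA, stained with 0.4% SRB and read at 515 nm. Growth is expressed as percent of untreated control and time-zero plates.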

[5] = tested on: NCI-H522; test: Antiproliferative activity against human NCI-H522 cells assessed as growth inhibition at 10 uM incubated for 48 hrs by SRB method; format: functional; details: NCI-H522, read-out: GI
In short: as §1

[6] = tested on: T47D; test: Antiproliferative activity against human T47D cells assessed as growth inhibition at 10 uM incubated for 48 hrs by SRB method; format: functional; details: read-out: GI
In short: as §1

[7] = tested on: PC-3; test: Antiproliferative activity against human PC-3 cells assessed as growth inhibition at 10 uM incubated for 48 hrs by SRB method; format: functional; details: PC-3, read-out: GI
In short: as §1

[8] = tested on: KM12; test: Antiproliferative activity against human KM12 cells assessed as growth inhibition at 10 uM incubated for 48 hrs by SRB method; format: functional; details: read-out: GI
In short: as §1

[9] = tested on: CCRF-CEM; test: Antiproliferative activity against human CCRF-CEM cells assessed as growth inhibition at 10 uM incubated for 48 hrs by SRB method; format: functional; details: read-out: GI
In short: as §1

[10] = tested on: MCF7; test: Antiproliferative activity against human MCF7 cells assessed as growth inhibition at 10 uM incubated for 48 hrs by SRB method; format: functional; details: read-out: GI
In short: as §1

[11] = tested on: OVCAR-3; test: Antiproliferative activity against human OVCAR-3 cells assessed as growth inhibition at 10 uM incubated for 48 hrs by SRB method; format: functional; details: read-out: GI
In short: as §1

[12] = tested on: SF-295; test: Antiproliferative activity against human SF-295 cells assessed as growth inhibition at 10 uM incubated for 48 hrs by SRB method; format: functional; details: read-out: GI
In short: as §1

[13] = tested on: RPMI-8226; test: Antiproliferative activity against human RPMI-8226 cells assessed as growth inhibition at 10 uM incubated for 48 hrs by SRB method; format: functional; details: RPMI-8226, read-out: GI
In short: as §1

[14] = Upregulation of Bax gene expression in human A549 cells assessed as fold increase by qRT-PCR analysis; format: functional
In short: (§2)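 A549/ATCC cells treated, total RNA DNase-treated and checked by 260/280 ratio (1.8–2.1). Reverse transcription with oligo-dT and MuLV RT: 25 °C 10 min, 42 °C 1 h, 99 °C 5 min. qPCR of 40 cycles (95 °C 15 s, 55 °C 30 s, 72 °C 30 s) followed by melt curve. Relative expression by the 2−ΔΔCT method, mean ± SEM.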

[15] = tested on: A549; test: Downregulation of Bcl-2 gene expression in human A549 cells by qRT-PCR analysis; format: functional, cell-based
In short: as §2

[16] = Upregulation of p53 gene expression in human A549 cells assessed as fold increase by qRT-PCR analysis; format: functional
In short: as §2

Row | SMILES | MIC [1] [µg/mL] | MIC [2] [µg/mL] | MIC [3] [µg/mL] | other results
1 | O=c1ccc(-c2ccc(NC(=S)Nc3cccc(Br)c3)cc2)n[nH]1 | 1020 (≈ 2550 µM) | 32 (≈ 79.7 µM) | 128 (≈ 319 µM) | 
2 | O=C(Nc1ccc(-c2ccc(=O)[nH]n2)cc1)Nc1cccc(Br)c1 | 512 (≈ 1330 µM) | > 1020 | 128 (≈ 332 µM) | 
3 | O=C1CCC(c2ccc(NC(=S)NC(=O)c3ccc(Br)cc3)cc2)=NN1 | 256 (≈ 594 µM) | 512 (≈ 1190 µM) | 512 (≈ 1190 µM) | 
4 | O=c1ccc(-c2ccc(NS(=O)(=O)c3cccc(Br)c3)cc2)n[nH]1 | 256 (≈ 630 µM) | 64 (≈ 158 µM) | 512 (≈ 1260 µM) | 
5 | O=c1ccc(-c2ccc(NS(=O)(=O)c3cccc(F)c3)cc2)n[nH]1 | 1020 (≈ 2970 µM) | 256 (≈ 741 µM) | 512 (≈ 1480 µM) | 
6 | O=c1ccc(-c2ccc(NC(=S)Nc3c(Cl)cc(Cl)cc3Cl)cc2)n[nH]1 | 256 (≈ 601 µM) | 64 (≈ 150 µM) | 128 (≈ 301 µM) | 
7 | O=c1ccc(-c2ccc(NS(=O)(=O)c3ccc(F)c(Cl)c3)cc2)n[nH]1 | 256 (≈ 674 µM) | 256 (≈ 674 µM) | 128 (≈ 337 µM) | 
8 | O=C(Nc1ccc(-c2ccc(=O)[nH]n2)cc1)Nc1cccc(Cl)c1 | > 1020 | > 1020 | 256 (≈ 751 µM) | inhibition of growth at 10 µM [4]: 68.4%; inhibition of growth at 10 µM [5]: 73.5%; inhibition of growth at 10 µM [6]: 74.7%; inhibition of growth at 10 µM [7]: 68%; inhibition of growth at 10 µM [8]: 66.4%; inhibition of growth at 10 µM [9]: 72.9%; inhibition of growth at 10 µM [10]: 64%; inhibition of growth at 10 µM [11]: 62.2%; inhibition of growth at 10 µM [12]: 72.7%; inhibition of growth at 10 µM [13]: 73.5%
9 | COc1cccc2c1C(=O)c1c(O)c3c(c(O)c1C2=O)C[C@@](O)(C(=O)CO)C[C@@H]3O[C@H]1C[C@H](N)[C@H](O)[C@H](C)O1 [DOXORUBICIN] |  |  |  | fold change (FC) [14]: 3; Activity [15]: Active; fold change (FC) [16]: 3
10 | O=c1ccc(-c2ccc(NC(=S)Nc3ccc(Cl)c(Cl)c3)cc2)n[nH]1 | 512 (≈ 1310 µM) | 32 (≈ 81.8 µM) | 128 (≈ 327 µM) | 
11 | O=C(NC(=S)Nc1ccc(-c2ccc(=O)[nH]n2)cc1)c1ccc(Cl)c(Cl)c1 | > 1020 | 512 (≈ 1220 µM) | > 1020 | 
12 | O=c1ccc(-c2ccc(NS(=O)(=O)c3ccc(Cl)c(Cl)c3)cc2)n[nH]1 | 1020 (≈ 2580 µM) | 256 (≈ 646 µM) | 512 (≈ 1290 µM) | 
13 | O=C(NC(=S)Nc1ccc(-c2ccc(=O)[nH]n2)cc1)c1ccc(F)c(Cl)c1 | 256 (≈ 635 µM) | 512 (≈ 1270 µM) | 512 (≈ 1270 µM) | 
